Experiment [1] addresses Glutamate NMDA receptor. As to the kind of experiment: Affinity for the glycine binding site of NMDA receptor by inhibition of [3H]5,7-dichlorokynurenic acid ([3H]DCKA) binding to rat brain synaptic membrane.
Experiment [2] relates to Glutamate NMDA receptor (Mus musculus). As to the kind of experiment: In vivo inhibition of NMDA-induced seizures.
Experiment [3] has as its target Glutamate NMDA receptor. As to the kind of experiment: The compound was tested for its affinity for the glutamic acid binding site of the NMDA receptor by using [3H]CGP-39653 as radioligand. The format is protein-complex assay. Put shortly: (§1)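 Selectivity radioligand binding, run like the [3H]DCKA assay on rat brain synaptic membranes. [3H]CGP-39653 labels the NMDA glutamic acid site; [3H]AMPA and [3H]kainic acid label non-NMDA receptors.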

Experiment [4] is described as follows: The compound was tested for its affinity for the glutamic acid binding site of the non-NMDA receptor by using [3H]AMPA as radioligand. Also on record: species or system Rattus norvegicus. A digest of the protocol: as §1
Experiment [5] is described as follows: The compound was tested for its affinity for the glutamic acid binding site of the non-NMDA receptor by using [3H]-kainic acid as radioligand. Also on record: species or system Rattus norvegicus. Put shortly:
as §1

Experiment [6] deals with Glutamate NMDA receptor. As to the kind of experiment: The compound was tested for its functional antagonism of the NMDA receptor by using [3H]-MK-801 as radioligand.

Here are results for 23 molecules from ChEMBL document CHEMBL1127409 (J Med Chem, 1994).

Molecules are shown by their SMILES.

In experiment [1], `Oc1nc2cc(Cl)c(Cl)cc2nc1O` [2,3-DIHYDROXY-6,7-DICHLOROQUINOXALINE] gave a Ki of 160 nM. The same measure, in the same setting: the value for `O=C(O)C1Cc2cc(Br)cc3[nH]c(=O)c(=O)n1c23` (stereo not drawn) was 83 nM; that for `O=C(Nc1ccccc1)N[C@H]1C[C@H](C(=O)O)Nc2cc(Cl)cc(Cl)c21` was 2 nM; that for `O=C(NCC1CCc2cc(Br)cc3[nH]c(=O)c(=O)n1c23)c1ccccc1` (stereo not drawn) was 190 nM. For `O=C(C[C@@H]1CCc2cc(Br)cc3[nH]c(=O)c(=O)n1c23)Nc1ccccc1`, in experiment [1], the Ki came out at 0.96 nM. `O=C(NCC1Cc2cc(Br)cc3[nH]c(=O)c(=O)n1c23)c1ccccc1` (stereo not drawn) had a Ki in experiment [1] of more than 2000 nM.

In experiment [1], `O=C(O)C[C@H]1CCc2cc(Br)cc3[nH]c(=O)c(=O)n1c23` returned a Ki of 9.6 nM. Still for that read-out and setting: the value for `O=C(NCC1Cc2cc(Br)cc3[nH]c(=O)c(=O)n1c23)Nc1ccccc1` (stereo not drawn) was 430 nM.

`O=C(C[C@H]1CCc2cc(Br)cc3[nH]c(=O)c(=O)n1c23)Nc1ccccc1`: the affinity in experiment [1] corresponds to a Ki of 82 nM. In turn, `O=C(O)C[C@@H]1CCc2cc(Br)cc3[nH]c(=O)c(=O)n1c23` came in with a Ki in experiment [1] of 2.3 nM. In experiment [2], this molecule showed an ED50 of 26 mg/kg. As for `O=C(O)CCC1CCc2cc(Br)cc3[nH]c(=O)c(=O)n1c23` (stereo not drawn), in experiment [1], the Ki was 38 nM. The same measure, in the same setting: the result for `O=C(CCC1CCc2cc(Br)cc3[nH]c(=O)c(=O)n1c23)Nc1ccccc1` (stereo not drawn) reads 320 nM; that for `O=C(O)C1CCc2cc(Br)cc3[nH]c(=O)c(=O)n1c23` (stereo not drawn), 30 nM.

With `O=C(O)CC1CCc2cc(Br)cc3[nH]c(=O)c(=O)n1c23` (stereo not drawn), the IC50 is more than 30000 nM in experiment [3], 4600 nM in experiment [4], more than 30000 nM in experiment [5] and 4100 nM in experiment [6]. This molecule registered a Ki in experiment [1] of 9.9 nM. Moreover, in experiment [2], the ED50 is 64 mg/kg. For the molecule `O=C(CC1Cc2cc(Br)cc3[nH]c(=O)c(=O)n1c23)Nc1ccccc1` (stereo not drawn), the affinity in experiment [1], expressed as Ki, was 170 nM. The same measure, in the same setting: the result for `O=C(O)CC1Cc2cc(Br)cc3[nH]c(=O)c(=O)n1c23` (stereo not drawn) reads 7.3 nM; that for `O=C(Nc1ccccc1)C1CCc2cc(Br)cc3[nH]c(=O)c(=O)n1c23` (stereo not drawn), 2100 nM. Molecule `O=C(NCC1CCc2cc(Br)cc3[nH]c(=O)c(=O)n1c23)Nc1ccccc1` (stereo not drawn) came in with a Ki in experiment [1] of 480 nM. On the same count and under the same terms, the result for `O=c1[nH]c2cc(Br)cc3c2n(c1=O)CC3` reads more than 3000 nM. Molecule `O=c1[nH]c2cc(Br)cc3c2n(c1=O)CCC3` came in with a Ki in experiment [1] of 710 nM. This lies in the sub-micromolar range. On to `O=C(CC1CCc2cc(Br)cc3[nH]c(=O)c(=O)n1c23)Nc1ccccc1` (stereo not drawn), for which the IC50 in experiment [3] is more than 25000 nM; in experiment [4] it was 4600 nM; in experiment [5], more than 25000 nM; in experiment [6] it was 1700 nM. Also, in experiment [1], the Ki stood at 2.6 nM. In experiment [1], `O=C(Nc1ccccc1)C1Cc2cc(Br)cc3[nH]c(=O)c(=O)n1c23` (stereo not drawn) returned a Ki of 930 nM. Regarding `O=C(O)c1cc(O)c2c(Cl)cc(Cl)cc2n1`, the Ki in experiment [1] came to 40 nM. Compared with the last molecule, the Ki is about 23-fold lower.

One may read the Ki as the dissociation constant of the complex between target and ligand, obtained from inhibition or displacement. Lower therefore signals tighter binding. One may read the ED50 as the midpoint of the dose-response relation. High values mean a need for a large dose, low ones an effect at a small dose. What is called IC50 is the point on the concentration scale where inhibition reaches its midpoint. High values mean lower potency, low ones higher potency.
